Assays:
[1] = biological target: Histamine H2 receptor (Cavia porcellus) (UniProt P47747); assay: In vitro Histamine H2 receptor antagonist activity in the histamine-stimulated guinea pig right atrium; assay type: functional, tissue-based; details: Cardiac atrium
[2] = Log (Cbrain/Cblood) in rats; details: rat
[3] = Log of (Cbrain/Cblood) in rats; details: rat
[4] = Change in logarithm of partition coefficient of the compound; assay type: physicochemical; details: octanol/water
How it was run: (§1)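 Shake-flask partitioning at 37 °C in 1-octanol/water and cyclohexane/water, with buffer salts setting aqueous pH. Aqueous-phase compound concentration was read spectrophotometrically before and after partitioning. Neutral-form log P was calculated from eq 1 using the measured log P at a stated pH and the pKa. Values are means of ≥2 determinations. Δlog P = log P(octanol) − log P(cyclohexane).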

[5] = Partition coefficient (Log Pn, neutral form, cyclohexane/water); assay type: ADME; how it was run: as §1
[6] = (§2) Logarithm of partition coefficient of the neutral form of compound given for octanol/water solvent system; assay type: physicochemical
How it was run: as §1, with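 “pKa.” for “pKa. Values are means of ≥2 determinations. Δlog P = log P(octanol) − log P(cyclohexane).”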

[7] = Delta logPoct-cyc; assay type: ADME; details: octanol/water
How it was run: as §1, with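 “pKa.” for “pKa. Values are means of ≥2 determinations. Δlog P = log P(octanol) − log P(cyclohexane).”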

[8] = Logarithm of partition coefficient of the neutral form of compound given for […]/water solvent system; assay type: physicochemical; details: octanol/water
[9] = as §2; assay type: physicochemical; how it was run: as §1; remark: listed apart in the source

Histamine H2 receptor (Cavia porcellus), sequence (P47747 whole entry): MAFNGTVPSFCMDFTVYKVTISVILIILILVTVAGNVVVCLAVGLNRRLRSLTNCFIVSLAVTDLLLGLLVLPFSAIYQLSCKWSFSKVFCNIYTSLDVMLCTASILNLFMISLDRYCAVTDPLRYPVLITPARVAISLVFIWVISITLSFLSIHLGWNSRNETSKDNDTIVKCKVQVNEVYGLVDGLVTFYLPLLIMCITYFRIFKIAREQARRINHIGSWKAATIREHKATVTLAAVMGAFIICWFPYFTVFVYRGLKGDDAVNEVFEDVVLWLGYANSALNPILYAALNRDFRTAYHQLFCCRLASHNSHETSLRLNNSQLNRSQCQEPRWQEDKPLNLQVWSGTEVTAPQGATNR

| Compound | -Log KB [1] | delta Log P [4] | Log Pn [5] | logP [6] | Kp ([3]; in vivo) | further results |
| --- | --- | --- | --- | --- | --- | --- |
| c1ccc(NCCCOc2cccc(CN3CCCCC3)c2)cc1 | 5.7 |  |  |  |  |  |
| O=S(=O)(NCCCOc1cccc(CN2CCCCC2)c1)c1ccccc1 | < 4.8 |  |  |  |  |  |
| C/N=C(\NC#N)Nc1cccc(-c2csc(N=C(N)N)n2)c1 | 7.84 | 4.26 | -2.66 |  |  | Kp ([2]; brain and blood): 0.0288; Kp ([3]; brain and blood): 0.0293 |
| N=C(N)Nc1nc(-c2ccccc2)cs1 | 5.93 |  |  |  |  |  |
| CN/C(=C\[N+](=O)[O-])NCCSCc1ccc(CN(C)C)o1 [RANITIDINE] | 7.05 |  | < -3 | 0.27 | 0.0586 | Kp ([2]; in vivo): 0.0589 |
| CN(C)Cc1ccc(-c2cccc(Nc3[nH]ccc3[N+](=O)[O-])c2)o1 | 6.02 | 2.88 | 0.22 | 3.1 |  | Kp ([2]; brain and blood): 0.537; Kp ([3]; brain and blood): 0.545 |
| Cc1[nH]cnc1CSCCNc1[nH]ccc1[N+](=O)[O-] | 7.31 |  |  | 1.04 |  |  |
| CC/N=C(\NC#N)NCCSCc1ncccc1Br | 6.5 |  |  | 1.98 | 0.00753 | Kp ([2]; in vivo): 0.00708 |
| CN(C)Cc1ccc(CSCCNc2[nH]cc(Cc3ccccc3)c2[N+](=O)[O-])o1 | 7.35 | 2.54 | 1.11 | 3.65 | 0.184 | Kp ([2]; in vivo): 0.186 |
| CN(C)c1cc(-c2n[nH]c(N)n2)ccn1 | 5.59 |  |  |  |  | Kp ([2]; brain and blood): 0.0676 |
| CN(C)Cc1ccc(-c2cccc(CNc3[nH]ccc3[N+](=O)[O-])c2)o1 | < 3.8 |  |  |  |  |  |
| c1cc(CN2CCCCC2)cc(OCCCNc2nc3ccccc3o2)c1 | 7.19 |  |  |  | 1.42 |  |
| CN(C)c1cccc(-c2csc(NC(=N)N)n2)c1 | < 3.8 |  |  |  |  |  |
| c1cc(CN2CCCCC2)cc(OCCCNc2nc3ccccc3s2)c1 [ZOLANTIDINE] | 7.46 | 1.69 | 3.72 |  | 1.38 |  |
| CC(=O)NCCCOc1cccc(CN2CCCCC2)c1 | 7.79 | 1.93 | 0.22 | 2.15 | 0.346 | Kp ([2]; in vivo): 0.347 |
| CC(NCCCOc1cccc(CN2CCCCC2)c1)=C(C#N)C#N | < 4.9 |  |  |  |  |  |
| c1cc(CN2CCCCC2)cc(OCCCNc2nccs2)c1 | 7.41 |  |  |  | 1.98 | Kp ([2]; in vivo): 2.75 |
| COc1ccc(CN(CCN(C)C)c2ccccn2)cc1 [PYRILAMINE] |  |  |  | 3.3 |  | delta logP [7]: 0.71 |
| O=[N+]([O-])c1cc[nH]c1NCCSCc1ccccn1 | 6.7 |  |  |  | 0.18 |  |
| Cc1ccc(Cc2c[nH]c(NCCSCc3ccc(CN(C)C)o3)nc2=O)cn1 [LUPITIDINE] | 7.91 | 3.81 | -1.48 | 2.33 |  | Log Pn [8]: 2.64; Kp ([2]; brain and blood): 0.0871; Kp ([3]; brain and blood): 0.0884 |
| CS(=O)(=O)NCCCOc1cccc(CN2CCCCC2)c1 | 4.67 |  |  |  |  |  |

| Compound | -Log KB [1] | delta Log P [4] | Log Pn [5] | logP [6] | Kp ([3]; in vivo) | further results |
| --- | --- | --- | --- | --- | --- | --- |
| O=[N+]([O-])c1cc[nH]c1NCCSCc1nccc2ccccc12 | 6.84 | 3.46 | -0.67 | 2.79 |  |  |
| NCCCOc1cccc(CN2CCCCC2)c1 | 5.19 |  |  |  |  |  |
| O=[N+]([O-])c1c(Cc2ccccc2)c[nH]c1NCCSCc1ccccn1 | 6.97 |  |  |  |  | Kp ([2]; brain and blood): 0.759; Kp ([3]; brain and blood): 0.724 |
| FC(F)(F)CNCCCOc1cccc(CN2CCCCC2)c1 | < 4.3 |  |  |  |  |  |
| CC(=O)Nc1cccc(-c2csc(N=C(N)N)n2)c1 | 7.36 |  |  |  | 0.018 | Kp ([2]; in vivo): 0.0269 |
| CN(C)Cc1ccc(CSCCNc2ncc(Cc3ccc4ccccc4c3)c(O)n2)o1 |  |  |  | 4.57 |  | delta logP [7]: 4.1 |
| NC(N)=Nc1nc(-c2ccccc2)cs1 |  | 3.92 | -1.28 | 2.64 |  | Kp ([2]; brain and blood): 0.661; Kp ([3]; brain and blood): 0.66 |
| N=C(N)Nc1nc(-c2cccc(N)c2)cs1 | 7.33 | 4.6 | -3.19 | 1.41 |  | Kp ([2]; brain and blood): 0.0708; Kp ([3]; brain and blood): 0.0705 |
| c1cc(CN2CCCCC2)cc(OCCCNc2ccc3ccccc3n2)c1 | 6.21 |  |  |  |  |  |
| COc1cccnc1CCCCNc1ncc(Cc2ccc(C)nc2)c(=O)[nH]1 [ICOTIDINE] |  |  |  |  |  | delta logP [7]: 5.18; logP [9]: 2.58 |
| O=[N+]([O-])c1cc[nH]c1NCCSCc1ncccc1Br | 7.24 | 3.09 | -1.34 | 1.75 |  | Kp ([2]; brain and blood): 0.214; Kp ([3]; brain and blood): 0.214 |
| OCCCOc1cccc(CN2CCCCC2)c1 |  |  | 1.31 | 2.78 |  |  |
| CN(C)Cc1ccc(-c2ccc(Nc3[nH]ccc3[N+](=O)[O-])cc2)o1 | < 4.3 |  |  |  |  |  |
| CN(C)Cc1ccnc(-c2cccc(Nc3[nH]ccc3[N+](=O)[O-])c2)c1 | 6.6 |  |  |  | 0.454 | Kp ([2]; in vivo): 0.525 |
| Clc1cccc(Cl)c1N=C1NCCN1 [CLONIDINE] |  |  |  |  |  | delta logP [7]: 2.44 |
| CN(C)Cc1ccc(CSCCNc2[nH]ccc2[N+](=O)[O-])o1 | 6.63 | 3.12 | -1.48 | 1.64 |  | Kp ([2]; brain and blood): 0.0759; Kp ([3]; brain and blood): 0.0652 |
| CNC(=NCCSCc1csc(N=C(N)N)n1)NC#N [TIOTIDINE] |  |  |  | 0.6 |  |  |
| O=C(NCCCOc1cccc(CN2CCCCC2)c1)c1ccccc1 | 7.79 | 1.79 | 2.18 | 3.97 | 0.58 | Kp ([2]; in vivo): 0.575 |
| c1ccc(NCCCOc2cccc(CN3CCCCC3)c2)nc1 | 6.09 | 1.06 | 3.23 | 4.29 | 4.85 | Kp ([2]; in vivo): 4.9 |
| Cc1csc(N=C(N)N)n1 | 6.27 | 4.03 | -2.79 |  | 0.873 | Kp ([2]; in vivo): 0.912 |

From ChEMBL document CHEMBL1124065, “Development of a new physicochemical model for brain penetration and its application to the design of centrally acting H2 receptor histamine antagonists” (J Med Chem, 1988)
